{"source": "ChEMBL document CHEMBL3826890", "about": "“Synthesis and properties of peptide nucleic acid labeled at the N-terminus with HiLyte Fluor 488 fluorescent dye” (Bioorg Med Chem, 2016)", "key": {"[1]": {"test_system": "HEK293", "assay": "Drug degradation in HEK293 cells assessed as photobleaching rate at 1 uM after 12 scans using FAM-labeled compound by DAPI staining-based laser scanning microscopic method", "assay_type": "ADME, cell-based", "details": "human, hek293, 1 µM; call rule not given here", "summary_of_the_method": "(§1)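 Live HEK293 cells incubated 12 h at 37 °C with 1 µM labeled PNA in Opti-MEM, then nuclei stained with DAPI. Laser scanning confocal images (63× objective) taken at 32-s intervals over 30 min, scan average 8. Photostability given as MFI of each scan divided by MFI of the first scan, as a percentage. Mean of three experiments.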"}, "[2]": {"test_system": "HEK293", "assay": "Drug degradation in HEK293 cells assessed as photobleaching rate at 1 uM after 4 scans using FAM-labeled compound by DAPI staining-based laser scanning microscopic method", "assay_type": "ADME, cell-based", "details": "human, hek293, 1 µM", "summary_of_the_method": "as §1"}, "[3]": {"test_system": "HEK293", "assay": "Drug uptake in HEK293 cells at 1 uM after 12 hrs using FAM-labeled compound by flow cytometric method", "assay_type": "ADME, cell-based", "details": "human, hek293, 12 h", "summary_of_the_method": "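HEK293 cells incubated 12 h at 37 °C with 1 µM labeled PNA in Opti-MEM. Cells harvested, resuspended in DPBS and analysed by flow cytometry.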"}, "[4]": {"test_system": "HEK293", "assay": "Fluorescence intensity in buffer at 1 uM at pH 5 to 8 at 25 degC after 12 hrs using 5'-HF488-labeled compound by fluorescence spectroscopy", "details": "pH 5, 12 h"}, "[5]": {"test_system": "HEK293", "assay": "Fluorescence intensity in buffer at 1 uM at pH <7 at 25 degC after 12 hrs using FAM-labeled compound by fluorescence spectroscopy"}, "[6]": {"test_system": "HEK293", "assay": "Fluorescence intensity in buffer at 1 uM at pH 5 to 8 at 25 degC after 12 hrs using 6'-HF488-labeled compound by fluorescence spectroscopy", "details": "pH 5, 12 h"}, "[7]": {"assay": "Drug uptake in cytoplasm of human MDA-MB-231 cells at 1 uM after 24 hrs using HF488-labeled compound by lysotracker deep red/DAPI based fluorescence assay", "assay_type": "ADME, cell-based", "details": "mda-mb-231, 24 h", "summary_of_the_method": "(§2)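 Cells treated with 1 µM HF488-labeled PNA in Opti-MEM at 37 °C, 10% CO2, for 24 h. Acidic organelles then stained with LysoTracker Deep Red and nuclei with DAPI. Intracellular localization assessed by fluorescence microscopy.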"}, "[8]": {"assay": "Drug uptake in cytoplasm of human U87MG cells at 1 uM after 24 hrs using HF488-labeled compound by lysotracker deep red/DAPI based fluorescence assay", "assay_type": "ADME, cell-based", "details": "u-87mg atcc", "summary_of_the_method": "as §2"}, "[9]": {"assay": "Drug uptake in cytoplasm of HEK293 cells at 1 uM after 24 hrs using HF488-labeled compound by lysotracker deep red/DAPI based fluorescence assay", "assay_type": "ADME, cell-based", "details": "human, hek293, 24 h", "summary_of_the_method": "as §2"}, "[10]": {"assay": "Drug uptake in cytoplasm of human Caco2 cells at 1 uM after 24 hrs using HF488-labeled compound by lysotracker deep red/DAPI based fluorescence assay", "assay_type": "ADME, cell-based", "details": "caco-2, 24 h", "summary_of_the_method": "as §2"}, "[11]": {"assay": "Binding affinity to dsRNA (unknown origin) after 350 to 600 secs by isothermal titration calorimetry assay"}}, "data": [{"smiles": "Cc1cn(CC(=O)N(CCNC(=O)CN(CCNC(=O)CN(CCNC(=O)CN(CCNC(=O)[C@H](CCCCN)NC(=O)COCCOCCNC(=O)COCCOCCNC(=O)[C@@H](N)CCCCN)C(=O)Cc2ccc(N)nc2)C(=O)Cn2cc(C)c(=O)[nH]c2=O)C(=O)Cc2ccc(N)nc2)CC(=O)NCCN(CC(=O)NCCN(CC(=O)NCCN(CC(=O)NCCN(CC(=O)NCCN(CC(=O)N[C@@H](CCCCN)C(=O)N[C@@H](CCCCN)C(=O)N[C@@H](CCCCN)C(N)=O)C(=O)Cc2ccc(N)nc2)C(=O)Cc2ccc(N)nc2)C(=O)Cn2cc(C)c(=O)[nH]c2=O)C(=O)Cn2cc(C)c(=O)[nH]c2=O)C(=O)Cc2ccc(N)nc2)c(=O)[nH]c1=O", "values": [{"measurement": "Drug degradation", "setting": "[1]", "result": 50, "unit": "%"}, {"measurement": "Drug degradation", "setting": "[2]", "result": 20, "unit": "%"}, {"measurement": "Drug uptake", "setting": "[3]", "result": "Active"}]}, {"smiles": "Cc1cn(CC(=O)N(CCNC(=O)CN(CCNC(=O)CN(CCNC(=O)CN(CCNC(=O)[C@H](CCCCN)NC(=O)COCCOCCNC(=O)COCCOCCN)C(=O)Cn2ccc(N)nc2=O)C(=O)Cn2cc(C)c(=O)[nH]c2=O)C(=O)Cn2ccc(N)nc2=O)CC(=O)NCCN(CC(=O)NCCN(CC(=O)NCCN(CC(=O)NCCN(CC(=O)NCCN(CC(=O)N[C@@H](CCCCN)C(=O)N[C@@H](CCCCN)C(=O)N[C@@H](CCCCN)C(N)=O)C(=O)Cn2ccc(N)nc2=O)C(=O)Cn2ccc(N)nc2=O)C(=O)Cn2cc(C)c(=O)[nH]c2=O)C(=O)Cn2cc(C)c(=O)[nH]c2=O)C(=O)Cn2ccc(N)nc2=O)c(=O)[nH]c1=O", "values": [{"measurement": "Fluorescence intensity", "setting": "[4]", "result": "Active"}, {"measurement": "Fluorescence intensity", "setting": "[5]", "result": "Not Active"}, {"measurement": "Fluorescence intensity", "setting": "[6]", "result": "Active"}]}, {"smiles": "Cc1cn(CC(=O)N(CCNC(=O)CN(CCNC(=O)CN(CCNC(=O)CN(CCNC(=O)[C@@H](N)CCCCN)C(=O)Cc2ccc(N)nc2)C(=O)Cn2cc(C)c(=O)[nH]c2=O)C(=O)Cc2ccc(N)nc2)CC(=O)NCCN(CC(=O)NCCN(CC(=O)NCCN(CC(=O)NCCN(CC(=O)NCCN(CC(=O)N[C@@H](CCCCN)C(=O)N[C@@H](CCCCN)C(=O)N[C@@H](CCCCN)C(N)=O)C(=O)Cc2ccc(N)nc2)C(=O)Cc2ccc(N)nc2)C(=O)Cn2cc(C)c(=O)[nH]c2=O)C(=O)Cn2cc(C)c(=O)[nH]c2=O)C(=O)Cc2ccc(N)nc2)c(=O)[nH]c1=O", "values": [{"measurement": "Drug uptake", "setting": "[7]", "result": "Active"}, {"measurement": "Drug uptake", "setting": "[8]", "result": "Active"}, {"measurement": "Drug uptake", "setting": "[9]", "result": "Active"}, {"measurement": "Drug uptake", "setting": "[10]", "result": "Active"}]}, {"smiles": "Cc1cn(CC(=O)N(CCNC(=O)CN(CCNC(=O)CN(CCNC(=O)CN(CCNC(=O)[C@@H](N)CCCCN)C(=O)Cc2ccc(N)nc2)C(=O)Cn2cc(C)c(=O)[nH]c2=O)C(=O)Cc2ccc(N)nc2)CC(=O)NCCN(CC(=O)NCCN(CC(=O)NCCN(CC(=O)NCCN(CC(=O)NCCN(CC(=O)N[C@H](CCCCN)C(=O)N[C@@H](CCCCN)C(=O)N[C@H](CCCCN)C(N)=O)C(=O)Cc2ccc(N)nc2)C(=O)Cc2ccc(N)nc2)C(=O)Cn2cc(C)c(=O)[nH]c2=O)C(=O)Cn2cc(C)c(=O)[nH]c2=O)C(=O)Cc2ccc(N)nc2)c(=O)[nH]c1=O", "values": [{"measurement": "Kd", "setting": "[11]", "result": 7.35, "unit": "nM"}]}]}
